According to ChEMBL document CHEMBL4825688, “Synthesis, biological evaluation and molecular modeling of benzofuran piperidine derivatives as Aβ antiaggregant” (Eur J Med Chem, 2021):
Active and inactive are the calls of the source. No cut-off for these calls is given here.

Legend:
[1] = target: T1, Amyloid-beta precursor protein (Homo sapiens, UniProt P05067); assay: Inhibition of human amyloid beta (25 to 35) self-induced aggregation at 100 uM after 48 hrs by thioflavin-T fluorescence relative to control
T1 sequence (P05067 whole entry): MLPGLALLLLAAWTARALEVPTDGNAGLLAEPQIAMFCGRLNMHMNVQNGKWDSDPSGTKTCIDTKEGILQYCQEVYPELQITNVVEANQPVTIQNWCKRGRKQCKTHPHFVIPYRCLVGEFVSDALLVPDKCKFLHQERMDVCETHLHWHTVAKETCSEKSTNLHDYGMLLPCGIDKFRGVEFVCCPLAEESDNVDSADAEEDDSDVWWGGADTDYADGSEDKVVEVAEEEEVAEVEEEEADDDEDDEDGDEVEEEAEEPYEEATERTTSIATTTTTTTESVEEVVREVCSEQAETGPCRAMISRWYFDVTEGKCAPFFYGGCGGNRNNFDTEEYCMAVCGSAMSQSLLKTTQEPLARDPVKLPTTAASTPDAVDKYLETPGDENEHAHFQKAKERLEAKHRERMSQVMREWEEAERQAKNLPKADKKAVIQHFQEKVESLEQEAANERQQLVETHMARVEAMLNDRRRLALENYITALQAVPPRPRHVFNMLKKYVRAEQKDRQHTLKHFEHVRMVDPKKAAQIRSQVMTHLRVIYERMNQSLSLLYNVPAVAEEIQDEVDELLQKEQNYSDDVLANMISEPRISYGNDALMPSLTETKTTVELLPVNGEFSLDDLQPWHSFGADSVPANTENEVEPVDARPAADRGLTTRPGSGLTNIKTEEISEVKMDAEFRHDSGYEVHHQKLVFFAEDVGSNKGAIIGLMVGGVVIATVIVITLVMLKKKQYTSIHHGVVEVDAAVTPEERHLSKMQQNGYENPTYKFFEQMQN
Procedure, shortened: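 Aβ25-35 (10 μM, DMSO stock diluted) incubated with test compound (100 μM) in 0.05 M potassium phosphate buffer (pH 7.4) containing 0.01 M NaCl, 37 °C, 48 h; then ThT (200 μM) in 50 mM glycine-NaOH (pH 8.0) added and fluorescence read. Mean ± SD of three experiments.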

Acetylcholinesterase = Acetylcholinesterase (Homo sapiens, UniProt P22303); assay: Inhibition of recombinant human AChE using acetylthiocholine iodide as substrate measured after 7 mins by Ellman's method
Chain of Acetylcholinesterase (P22303 whole entry): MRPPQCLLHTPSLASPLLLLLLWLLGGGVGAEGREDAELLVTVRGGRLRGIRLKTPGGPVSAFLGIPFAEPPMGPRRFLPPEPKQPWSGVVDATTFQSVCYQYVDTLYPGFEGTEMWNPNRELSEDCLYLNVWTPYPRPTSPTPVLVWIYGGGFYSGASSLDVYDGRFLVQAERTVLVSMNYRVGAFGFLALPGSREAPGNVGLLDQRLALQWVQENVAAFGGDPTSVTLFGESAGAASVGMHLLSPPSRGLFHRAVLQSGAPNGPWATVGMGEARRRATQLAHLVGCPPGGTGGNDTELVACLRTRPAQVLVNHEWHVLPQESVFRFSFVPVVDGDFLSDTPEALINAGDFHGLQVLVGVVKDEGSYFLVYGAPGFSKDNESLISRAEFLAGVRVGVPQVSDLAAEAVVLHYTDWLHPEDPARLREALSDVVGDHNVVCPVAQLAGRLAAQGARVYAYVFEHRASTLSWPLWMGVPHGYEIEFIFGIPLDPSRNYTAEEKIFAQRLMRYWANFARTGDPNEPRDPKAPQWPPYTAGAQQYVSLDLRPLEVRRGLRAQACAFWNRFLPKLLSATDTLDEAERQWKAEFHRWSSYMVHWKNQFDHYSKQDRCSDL

Cholinesterase = Cholinesterase (Homo sapiens, UniProt P06276); assay: Inhibition of recombinant human BuChe using S-butyrylthiocholine iodide as substrate measured after 7 mins by Ellman's method
Chain of Cholinesterase (P06276 whole entry): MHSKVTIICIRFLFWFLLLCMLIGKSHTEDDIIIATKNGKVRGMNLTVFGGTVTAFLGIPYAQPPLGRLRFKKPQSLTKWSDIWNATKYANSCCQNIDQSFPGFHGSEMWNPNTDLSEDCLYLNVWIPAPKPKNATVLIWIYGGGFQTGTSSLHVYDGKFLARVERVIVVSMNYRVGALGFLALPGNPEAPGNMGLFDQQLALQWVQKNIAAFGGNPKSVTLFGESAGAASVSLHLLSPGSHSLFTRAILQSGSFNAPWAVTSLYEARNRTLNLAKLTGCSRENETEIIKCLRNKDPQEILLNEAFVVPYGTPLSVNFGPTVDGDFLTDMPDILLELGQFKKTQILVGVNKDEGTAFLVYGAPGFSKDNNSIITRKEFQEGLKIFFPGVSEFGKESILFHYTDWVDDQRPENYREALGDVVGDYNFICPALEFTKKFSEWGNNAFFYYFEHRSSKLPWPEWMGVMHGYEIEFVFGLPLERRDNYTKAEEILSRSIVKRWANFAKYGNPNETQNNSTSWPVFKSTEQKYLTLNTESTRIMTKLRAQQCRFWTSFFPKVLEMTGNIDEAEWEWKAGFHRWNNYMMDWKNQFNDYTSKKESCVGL

Homo sapiens = organism: Homo sapiens; assay: Selectivity index, ratio of IC50 for human BuChE to IC50 for human AChE
[2] = Cytotoxicity against human SH-SY5Y cells assessed as cell viability at 10 uM measured after 48 hrs by MTT assay relative to control
SH-SY5Y [3] = assay: Neuroprotective activity against amyloid beta (25 to 35)-induced cell damage in human SH-SY5Y cells assessed as neuronal viability at 10 uM measured after 24 hrs in presence of amyloid beta (25 to 35) by MTT assay (reference value: 68.66 +/- 0.11 %); assay type: functional
SH-SY5Y [4] = assay: Neuroprotective activity against amyloid beta (25 to 35)-induced cell damage in human SH-SY5Y cells assessed as LDH release at 10 uM measured after 24 hrs in presence of amyloid beta (25 to 35) by LDH assay (reference value: 364.06 +/- 2.15 %); assay type: functional
SH-SY5Y [5] = assay: Neuroprotective activity against amyloid beta (25 to 35)-induced cell damage assessed as cell viability in human SH-SY5Y cells by measuring ATP at 10 uM measured after 24 hrs in presence of amyloid beta (25 to 35) by CellTiter-Glo luminescent cell viability assay (reference value: 90.95 +/- 0.82 %); assay type: functional
[6] = Antioxidant activity assessed as DPPH radical scavenging activity at 50 uM incubated for 1 hrs under light restrictive condition by UV-microplate reader assay relative to control; assay type: functional
Procedure, shortened: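 DPPH stock 56 mM and compound stock 500 mM in anhydrous methanol; compound at 50 µM final with DPPH in methanol. Absorbance read at 517 nm after 30 s shaking, then again after 1 h at room temperature in the dark. Scavenging % = (A control − A sample)/A control ×100.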

SH-SY5Y [7] = assay: Neuroprotective activity against amyloid beta (25 to 35)-induced oxidative stress in human SH-SY5Y cells assessed as decrease in intracellular ROS production at 10 uM incubated with amyloid beta (25 to 35) for 24 hrs by DCFH-DA staining-based flow cytometric analysis; assay type: functional, cell-based
Procedure, shortened: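 SH-SY5Y (1×10⁶ cells/well) grown 24 h, then exposed to unaggregated Aβ25-35 (10 µM) ± compounds (10 µM) for 24 h at 37 °C. After three PBS washes, cells were loaded with DCFH-DA (10 µM) for 30 min, rinsed, pelleted at 1500 rpm for 5 min, resuspended in PBS and analyzed by flow cytometry (10,000 events). Mean ± SD of three experiments.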

[8] = target: T1, Amyloid-beta precursor protein; assay: Inhibition of amyloid beta(25 to 35) (unknown origin) binding to human SH-SY5Y cell plasma membrane at 10 uM measured after 20 mins by UV-vis microplate reader assay; assay type: cell membranes
Procedure, shortened: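 SH-SY5Y cells seeded 24 h, then fresh medium with Aβ25-35 (10 µM) ± compounds (10 µM) for 30, 60 and 120 min. After two PBS washes, bound peptide was stained with Congo red in PBS for 20 min and read at 540 nm. Values are % of untreated cells (100%).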

SH-SY5Y [9] = assay: Neuroprotective activity against amyloid beta (25 to 35)-induced cell damage in human SH-SY5Y cells assessed as viable at 10 uM by annexin-V and propidium iodide staining based flow cytometry analysis assay (reference value: 88.2 %); assay type: functional
Procedure, shortened: (§1)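 SH-SY5Y cells exposed to Aβ25-35 (10 µM) ± compounds (10 µM), then trypsinized, washed with PBS and pelleted at 1000 rpm for 3 min. Cells were stained with FITC-Annexin V and PI in binding buffer for 15 min at room temperature and analyzed by flow cytometry (10,000 events). Mean ± SD of three experiments.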

SH-SY5Y [10] = assay: Neuroprotective activity against amyloid beta (25 to 35)-induced cell damage in human SH-SY5Y cells assessed as early apoptotic cell at 10 uM by annexin-V and propidium iodide staining based flow cytometry analysis assay (reference value: 10.9 %); assay type: functional; procedure, shortened: as §1
SH-SY5Y [11] = assay: Neuroprotective activity against amyloid beta (25 to 35)-induced cell damage in human SH-SY5Y cells assessed as late apoptotic cell at 10 uM by annexin-V and propidium iodide staining based flow cytometry analysis assay (reference value: 0.890 %); assay type: functional; procedure, shortened: as §1
SH-SY5Y [12] = assay: Neuroprotective activity against amyloid beta (25 to 35)-induced cell damage in human SH-SY5Y cells assessed as necrotic cell at 10 uM by annexin-V and propidium iodide staining based flow cytometry analysis assay (reference value: 0 %); assay type: functional; procedure, shortened: as §1
SH-SY5Y [13] = assay: Neuroprotective activity against amyloid beta (25 to 35)-induced cell damage in human SH-SY5Y cells assessed as increase in neuronal viability measured after 24 hrs in presence of amyloid beta (25 to 35) by MTT assay; assay type: functional, cell-based; settings: dose 1-10 µM

| SMILES | inhibition [1] | IC50 (Acetylcholinesterase) | IC50 (Cholinesterase) | Selectivity Index (Homo sapiens) | viability at 48 h, 10 µM ([2]; SH-SY5Y cells) | Activity (SH-SY5Y [3]) | Activity [6] | further results |
| --- | --- | --- | --- | --- | --- | --- | --- | --- |
| c1ccc2oc(C3CCNCC3)cc2c1 | 45.5% | 61.2 µM | 64.4 µM | 1 | – | – | – | – |
| COc1ccc(OC)c(CN2CCC(c3oc4ccccc4c3C(=O)c3ccccc3)CC2)c1 | 39.4% | 58.2 µM | 33.5 µM | 0.45 | – | – | – | – |
| COc1ccc(CN2CCC(c3cc4ccccc4o3)CC2)cc1OC | 14.7% | 52.8 µM | 64.6 µM | 1.2 | – | – | – | – |
| COc1ccc(CN2CCC(c3oc4ccccc4c3C(=O)c3ccc(OC)cc3)CC2)cc1 | 45% | 59.7 µM | 59.7 µM | 0.99 | – | – | – | – |
| Clc1ccc(CN2CCC(c3cc4ccccc4o3)CC2)cc1 | 24.4% | 98.5 µM | > 100 µM | – | – | – | – | – |
| COc1cc(/C=C/C(=O)CC(=O)/C=C/c2ccc(O)c(OC)c2)ccc1O [CURCUMIN] | – | – | – | – | 60% | 45.95% | – | – |
| O=C(c1ccccc1)c1c(C2CCN(Cc3ccccc3)CC2)oc2ccccc12 | 61.9% | 41.3 µM | > 100 µM | – | 107% | 76.06% | 21.6% | Activity (SH-SY5Y [4]): 316.05%; Activity (SH-SY5Y [5]): 95.49%; Activity (SH-SY5Y [7]): Active; inhibition (INH) [8]: Active; Activity (SH-SY5Y [9]): 98.1%; Activity (SH-SY5Y [10]): 0.77%; Activity (SH-SY5Y [11]): 0.65%; Activity (SH-SY5Y [12]): 0.52% |
| COc1cc(/C=C/C(=O)O)ccc1O | – | – | – | – | – | – | 50% | – |
| Oc1ccc(CN2CCC(c3cc4ccccc4o3)CC2)cc1 | 48.3% | 34.9 µM | 64.6 µM | 1.8 | 96.4% | – | 12.2% | – |
| COc1cc2c(cc1OC)C(=O)C(CC1CCN(Cc3ccccc3)CC1)C2 (stereo unspecified) [DONEPEZIL] | – | – | – | – | – | 60.82% | – | viability at 48 h, 10 µM ([2]; sh-sy5y): 101% |
| CCc1ccc(CN2CCC(c3cc4ccccc4o3)CC2)cc1 | 19.9% | 64.2 µM | > 100 µM | – | – | – | – | – |
| COc1ccc(OC)c(CN2CCC(c3oc4ccccc4c3C(=O)c3ccc(OC)c(OC)c3)CC2)c1 | 37.4% | 55.4 µM | 66.3 µM | 1.19 | – | – | – | – |
| c1ccc(CN2CCC(c3cc4ccccc4o3)CC2)cc1 | 55.4% | 5.07 µM | 54.3 µM | 10.8 | 105% | 88.91% | 18.2% | Activity (SH-SY5Y [13]): Dose-Dependent Effect; Activity (SH-SY5Y [4]): 294.64%; Activity (SH-SY5Y [5]): 101.59%; Activity (SH-SY5Y [7]): Active; inhibition (INH) [8]: Active; Activity (SH-SY5Y [9]): 97.5%; Activity (SH-SY5Y [10]): 1.08%; Activity (SH-SY5Y [11]): 0.55%; Activity (SH-SY5Y [12]): 0.03% |
| COc1ccc(CN2CCC(c3oc4ccccc4c3C(=O)c3ccc(OC)c(OC)c3)CC2)cc1OC | 54.4% | 68 µM | 62.2 µM | 0.9 | – | – | – | – |
| COc1ccc(CN2CCC(c3cc4ccccc4o3)CC2)cc1 | 8.04% | 92.8 µM | > 100 µM | – | – | – | – | – |
| Cc1c(C)c2c(c(C)c1O)CCC(C)(C(=O)O)O2 (stereo unspecified) | – | – | – | – | – | – | 55.5% | – |
| Oc1ccc(/C=C/c2cc(O)cc(O)c2)cc1 | – | – | – | – | – | – | 45.7% | – |
| COc1ccc(C(=O)c2c(C3CCN(Cc4ccccc4)CC3)oc3ccccc23)cc1 | 47.4% | 48.3 µM | 52.1 µM | 1.07 | 107% | 75.17% | 17.6% | Activity (SH-SY5Y [4]): 285%; Activity (SH-SY5Y [5]): 100.79% |
| COc1ccc(OC)c(CN2CCC(c3cc4ccccc4o3)CC2)c1 | 51.8% | 23.9 µM | 35.5 µM | 0.04 | 102% | 79.09% | 11.9% | Activity (SH-SY5Y [4]): 324.83%; Activity (SH-SY5Y [5]): 102.53% |
| Fc1ccc(CN2CCC(c3cc4ccccc4o3)CC2)cc1 | 57.7% | 21.3 µM | 55.8 µM | 2.6 | 101% | 80.8% | 10.8% | Activity (SH-SY5Y [13]): Dose-Dependent Effect; Activity (SH-SY5Y [4]): 287.37%; Activity (SH-SY5Y [5]): 104.56%; Activity (SH-SY5Y [7]): Active; inhibition (INH) [8]: Active; Activity (SH-SY5Y [9]): 98.2%; Activity (SH-SY5Y [10]): 1.2%; Activity (SH-SY5Y [11]): 0.05%; Activity (SH-SY5Y [12]): 1.58% |
| COc1ccc(C(=O)c2c(C3CCN(Cc4cc(OC)ccc4OC)CC3)oc3ccccc23)cc1 | 46% | 61 µM | 61.7 µM | 1.01 | – | – | – | – |
| COc1ccc(CN2CCC(c3oc4ccccc4c3C(=O)c3ccccc3)CC2)cc1 | 42.2% | 97.1 µM | 62.6 µM | 0.6 | – | – | – | – |
| COc1ccc(CN2CCC(c3oc4ccccc4c3C(=O)c3ccccc3)CC2)cc1OC | 42.9% | 45.3 µM | > 100 µM | – | – | – | – | – |
